Data from ChEMBL document CHEMBL4665666, “Discovery and characterization of trypanocidal cysteine protease inhibitors from the 'malaria box'” (Eur J Med Chem, 2019).

What was measured:
[1] = molecular target: Rhodesain (Trypanosoma brucei rhodesiense) (UniProt Q95PM0); assay: Inhibition of recombinant Trypanosoma brucei rhodesain expressed in Pichia pastoris at 5 uM using Z-FR-AMC as substrate preincubated for 10 mins followed by substrate addition and measured at 12 sec interval for 5 mins by fluorimetric analysis relative to control; conditions: time 15.0 min
In short: (§1)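 Recombinant rhodesain or cruzain (1 nM) in 0.1 M sodium acetate pH 5.5, 0.01% Triton X-100, 1 mM β-mercaptoethanol. Compound at a single concentration, either without or after 10 min enzyme pre-incubation. Inhibition is relative to DMSO, with E-64 as positive control. Done in duplicate (primary screen) or triplicate.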

[2] = molecular target: Rhodesain (Trypanosoma brucei rhodesiense) (UniProt Q95PM0); assay: Inhibition of recombinant Trypanosoma brucei rhodesain expressed in Pichia pastoris at 100 uM using Z-FR-AMC as substrate and measured at 12 sec interval for 5 mins without preincubation by fluorimetric analysis relative to control
In short: (§2)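 Run with no pre-incubation or with 10 min enzyme-compound pre-incubation. Fluorescence read at 340/440 nm. Concentration was set by solubility under assay conditions. Inhibition is against DMSO, with E-64 as positive control; triplicate.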

[3] = molecular target: Rhodesain (Trypanosoma brucei rhodesiense) (UniProt Q95PM0); assay: Inhibition of recombinant Trypanosoma brucei rhodesain expressed in Pichia pastoris at 100 uM using Z-FR-AMC as substrate preincubated for 10 mins followed by substrate addition and measured at 12 sec interval for 5 mins by fluorimetric analysis relative to control; conditions: time 15.0 min; in short: as §2
[4] = molecular target: Cruzipain (Trypanosoma cruzi) (UniProt P25779); assay: Inhibition of recombinant Trypanosoma cruzi cruzain at 5 uM using Z-FR-AMC as substrate and measured at 12 sec interval for 5 mins without preincubation by fluorimetric analysis relative to control; in short: as §1
[5] = molecular target: Cruzipain (Trypanosoma cruzi) (UniProt P25779); assay: Inhibition of recombinant Trypanosoma cruzi cruzain at 5 uM using Z-FR-AMC as substrate preincubated for 10 mins followed by substrate addition and measured at 12 sec interval for 5 mins by fluorimetric analysis relative to control; conditions: time 15.0 min; in short: as §1
[6] = molecular target: Cruzipain (Trypanosoma cruzi) (UniProt P25779); assay: Inhibition of recombinant Trypanosoma cruzi cruzain at 10 uM using Z-FR-AMC as substrate preincubated for 10 mins followed by substrate addition and measured at 12 sec interval for 5 mins by fluorimetric analysis relative to control; conditions: time 15.0 min
In short: as §1, with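 “pre-incubation. Z-FR-AMC 2.5 µM, read at 340/440 nm every 12 s for 5 min.” for “pre-incubation.”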

[7] = molecular target: Cruzipain (Trypanosoma cruzi) (UniProt P25779); assay: Inhibition of recombinant Trypanosoma cruzi cruzain at 100 uM using Z-FR-AMC as substrate and measured at 12 sec interval for 5 mins without preincubation by fluorimetric analysis relative to control
In short: as §1, with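 “pre-incubation. Z-FR-AMC 2.5 µM, read at 340/440 nm every 12 s for 5 min.” for “pre-incubation.”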

[8] = molecular target: Cruzipain (Trypanosoma cruzi) (UniProt P25779); assay: Inhibition of recombinant Trypanosoma cruzi cruzain at 100 uM using Z-FR-AMC as substrate preincubated for 10 mins followed by substrate addition and measured at 12 sec interval for 5 mins by fluorimetric analysis relative to control; conditions: time 15.0 min
In short: as §1, with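 “pre-incubation. Z-FR-AMC 2.5 µM, read at 340/440 nm every 12 s for 5 min.” for “pre-incubation.”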

[9] = molecular target: Cruzipain (Trypanosoma cruzi) (UniProt P25779); assay: Inhibition of recombinant Trypanosoma cruzi cruzain at 10 uM using Z-FR-AMC as substrate and measured at 12 sec interval for 5 mins without preincubation by fluorimetric analysis relative to control
In short: as §1, with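 “pre-incubation. Z-FR-AMC 2.5 µM, read at 340/440 nm every 12 s for 5 min.” for “pre-incubation.”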

[10] = molecular target: Rhodesain (Trypanosoma brucei rhodesiense) (UniProt Q95PM0); assay: Inhibition of recombinant Trypanosoma brucei rhodesain expressed in Pichia pastoris at 5 uM using Z-FR-AMC as substrate and measured at 12 sec interval for 5 mins without preincubation by fluorimetric analysis relative to control; in short: as §1
[11] = molecular target: Rhodesain (Trypanosoma brucei rhodesiense) (UniProt Q95PM0); assay: Inhibition of recombinant Trypanosoma brucei rhodesain expressed in Pichia pastoris at 10 uM using Z-FR-AMC as substrate preincubated for 10 mins followed by substrate addition and measured at 12 sec interval for 5 mins by fluorimetric analysis relative to control; conditions: time 15.0 min
In short: as §1, with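 “pre-incubation. Z-FR-AMC 2.5 µM, read at 340/440 nm every 12 s for 5 min.” for “pre-incubation.”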

[12] = molecular target: Rhodesain (Trypanosoma brucei rhodesiense) (UniProt Q95PM0); assay: Inhibition of recombinant Trypanosoma brucei rhodesain expressed in Pichia pastoris at 10 uM using Z-FR-AMC as substrate and measured at 12 sec interval for 5 mins without preincubation by fluorimetric analysis relative to control
In short: as §1, with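 “pre-incubation. Z-FR-AMC 2.5 µM, read at 340/440 nm every 12 s for 5 min.” for “pre-incubation.”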

[13] = system: Trypanosoma brucei brucei; assay: Trypanocidal activity against Trypanosoma brucei brucei Squib 427 assessed as reduction in parasite viability; assay type: functional, organism-based
[14] = system: Trypanosoma brucei rhodesiense; assay: Trypanocidal activity against Trypanosoma brucei rhodesiense STI B900 assessed as reduction in parasite viability; assay type: functional, organism-based
[15] = molecular target: Cruzipain (Trypanosoma cruzi) (UniProt P25779); assay: Inhibition of recombinant Trypanosoma cruzi cruzain at 10 uM preincubated for 10 mins in presence of 0.01% Triton X-100 relative to control
In short: (§3)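 To test detergent sensitivity, cruzain was pre-incubated 10 min at room temperature with compound with no Triton X-100, 0.01% or 0.1% Triton X-100. Cleavage of Z-FR-AMC was then followed at pH 5.5 in acetate buffer. Percent inhibition was compared across detergent levels.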

[16] = molecular target: Cruzipain (Trypanosoma cruzi) (UniProt P25779); assay: Inhibition of recombinant Trypanosoma cruzi cruzain at 10 uM preincubated for 10 mins in absence of Triton X-100 relative to control; in short: as §3
[17] = molecular target: Cruzipain (Trypanosoma cruzi) (UniProt P25779); assay: Inhibition of recombinant Trypanosoma cruzi cruzain at 10 uM preincubated for 10 mins in presence of 0.1% Triton X-100 relative to control; in short: as §3
[18] = system: Trypanosoma cruzi; assay: Trypanocidal activity against Trypanosoma cruzi Tulahuen C4 assessed as reduction in parasite viability; assay type: functional, organism-based
[19] = molecular target: Cruzipain (Trypanosoma cruzi) (UniProt P25779); assay: Inhibition of recombinant Trypanosoma cruzi cruzain at 10 uM preincubated with enzyme for 5 mins followed by substrate addition in absence of BSA relative to control
In short: (§4)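 For BSA sensitivity, compound was held 5 min with BSA (2 mg/mL in 0.001% Triton X-100), then 5 min with 1 nM cruzain, before substrate was added and activity monitored. Parallel runs omitted BSA under otherwise identical conditions.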

[20] = molecular target: Cruzipain (Trypanosoma cruzi) (UniProt P25779); assay: Inhibition of recombinant Trypanosoma cruzi cruzain at 10 uM preincubated with BSA for 5 mins followed by incubation with enzyme for 5 mins followed by substrate addition relative to control; conditions: time 10.0 min; in short: as §4
[21] = system: Schistosoma mansoni; assay: Inhibition of recombinant Schistosoma mansoni SmCB1 expressed in Pichia pastoris at 5 uM using Z-FR-AMC as substrate and measured at 23 sec interval for 30 mins without preincubation by fluorimetric analysis relative to control
In short: (§5)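 SmCB1 (recombinant, 8 nM) in 0.1 M sodium acetate pH 5.5 with 0.01% Triton X-100 and 4 mM β-mercaptoethanol. Compound at 5 µM, either not pre-incubated or pre-incubated 10 min with enzyme. Z-FR-AMC 20 µM, fluorescence 340/440 nm every 23 s for 30 min. Inhibition is versus DMSO, with E-64 control; each condition in duplicate.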

[22] = system: Schistosoma mansoni; assay: Inhibition of recombinant Schistosoma mansoni SmCB1 expressed in Pichia pastoris at 5 uM using Z-FR-AMC as substrate preincubated for 10 mins followed by substrate addition and measured at 23 sec interval for 30 mins by fluorimetric analysis relative to control; in short: as §5
[23] = molecular target: Rhodesain (Trypanosoma brucei rhodesiense) (UniProt Q95PM0); assay: Inhibition of recombinant Trypanosoma brucei rhodesain expressed in Pichia pastoris at 20 uM using Z-FR-AMC as substrate and measured at 12 sec interval for 5 mins without preincubation by fluorimetric analysis relative to control; in short: as §2
[24] = molecular target: Cruzipain (Trypanosoma cruzi) (UniProt P25779); assay: Inhibition of recombinant Trypanosoma cruzi cruzain at 20 uM using Z-FR-AMC as substrate preincubated for 10 mins followed by substrate addition and measured at 12 sec interval for 5 mins by fluorimetric analysis relative to control; conditions: time 15.0 min
In short: as §1, with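 “pre-incubation. Z-FR-AMC 2.5 µM, read at 340/440 nm every 12 s for 5 min.” for “pre-incubation.”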

[25] = molecular target: Cruzipain (Trypanosoma cruzi) (UniProt P25779); assay: Inhibition of recombinant Trypanosoma cruzi cruzain at 20 uM using Z-FR-AMC as substrate and measured at 12 sec interval for 5 mins without preincubation by fluorimetric analysis relative to control
In short: as §1, with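 “pre-incubation. Z-FR-AMC 2.5 µM, read at 340/440 nm every 12 s for 5 min.” for “pre-incubation.”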

[26] = molecular target: Rhodesain (Trypanosoma brucei rhodesiense) (UniProt Q95PM0); assay: Inhibition of recombinant Trypanosoma brucei rhodesain expressed in Pichia pastoris at 20 uM using Z-FR-AMC as substrate preincubated for 10 mins followed by substrate addition and measured at 12 sec interval for 5 mins by fluorimetric analysis relative to control; conditions: time 15.0 min; in short: as §2

Rhodesain (Trypanosoma brucei rhodesiense), sequence (Q95PM0 1-450): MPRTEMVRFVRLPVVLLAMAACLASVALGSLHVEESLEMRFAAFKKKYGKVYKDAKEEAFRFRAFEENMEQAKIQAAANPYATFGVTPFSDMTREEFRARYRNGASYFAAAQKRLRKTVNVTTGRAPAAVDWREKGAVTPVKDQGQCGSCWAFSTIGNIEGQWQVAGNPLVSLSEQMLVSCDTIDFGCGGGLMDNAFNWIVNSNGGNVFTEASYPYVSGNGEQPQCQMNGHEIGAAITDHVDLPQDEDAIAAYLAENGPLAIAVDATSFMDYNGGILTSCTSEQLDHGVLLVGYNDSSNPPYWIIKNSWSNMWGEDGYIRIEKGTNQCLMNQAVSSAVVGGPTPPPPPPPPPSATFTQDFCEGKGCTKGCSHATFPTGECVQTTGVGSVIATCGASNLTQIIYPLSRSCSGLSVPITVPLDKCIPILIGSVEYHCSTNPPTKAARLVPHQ
Cruzipain (Trypanosoma cruzi), sequence (P25779 123-467 limits assumed): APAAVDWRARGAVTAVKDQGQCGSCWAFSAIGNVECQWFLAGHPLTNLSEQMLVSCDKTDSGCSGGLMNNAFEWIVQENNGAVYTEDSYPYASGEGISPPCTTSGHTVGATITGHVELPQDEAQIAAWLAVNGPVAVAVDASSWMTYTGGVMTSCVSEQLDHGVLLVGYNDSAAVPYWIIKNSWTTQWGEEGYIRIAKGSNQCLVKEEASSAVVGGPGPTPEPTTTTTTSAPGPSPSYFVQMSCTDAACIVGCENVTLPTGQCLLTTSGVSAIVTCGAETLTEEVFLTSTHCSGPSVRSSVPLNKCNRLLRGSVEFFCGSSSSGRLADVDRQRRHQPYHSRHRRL

inhibition [21] [%] | inhibition [22] [%] | Structure (SMILES) | inhibition [1] [%] | inhibition [4] [%] | inhibition [5] [%] | inhibition [6] [%] | inhibition [9] [%] | inhibition [10] [%] | inhibition [11] [%] | inhibition [12] [%] | IC50 [13] [µM] | further results
36.8 | 0.3 | O=C1C2=C(Nc3ccccc3SC2c2ccccc2)c2ccccc21 (stereo not drawn) | – | – | – | – | – | – | – | – | – | –
44.9 | 0 | Cc1cc(NC(=O)C2c3ccccc3C(=O)N(CC(C)C)C2c2cccs2)no1 (stereo not drawn) | – | – | – | – | – | – | – | – | – | –
4.7 | 50 | Cc1ccc(CSCc2ccc(C(=O)NC3CC3)o2)cc1 | – | – | – | – | – | – | – | – | – | –
13.6 | 38.5 | COc1ccc(-c2cc3c(nn2)-c2ccccc2C3=O)cc1 | – | – | – | – | – | – | – | – | – | –
36.3 | 9.5 | CCOc1cc(Cl)c(C(C)NC(=O)c2cccc(OC)c2)cc1OCC (stereo not drawn) | – | – | – | – | – | – | – | – | – | –

Continued, compound first:

Structure (SMILES) | inhibition [21] [%] | inhibition [22] [%] | inhibition [1] [%] | inhibition [4] [%] | inhibition [5] [%] | inhibition [6] [%] | inhibition [9] [%] | inhibition [10] [%] | inhibition [11] [%] | inhibition [12] [%] | IC50 [13] [µM] | further results
Cc1cc(Nc2ccc(C)c(Cl)c2)n2nc(C(F)(F)F)nc2n1 | – | – | 57.8 | 23.9 | 47.2 | 4 | 2 | 27.7 | 1 | 5 | 32 | inhibition [2]: 16%; inhibition [3]: 15%; inhibition [7]: 25%; inhibition [8]: 16%
c1ccc(-c2ccc(-c3nc4ccccc4[nH]3)cc2)cc1 | – | – | 52.9 | 77 | 87.1 | 38 | 33 | 42.2 | 52 | 14 | 32 | IC50 [14]: 32 µM; inhibition [15]: 38.4%; inhibition [16]: 100%; inhibition [17]: 7.3%; IC50 [18]: 32 µM; inhibition [19]: 41.3%; inhibition [20]: 29%
CCOc1ccc(/C=C/c2nc(=O)c3ccccc3o2)cc1 | – | – | 67 | 30.1 | 88.6 | 3 | 10 | 32.7 | 0 | 8 | 32 | inhibition [23]: 14%; inhibition [24]: 10%; inhibition [25]: 15%; inhibition [26]: 0%
FC(F)(F)c1cccc(CNC2CCN(CCc3ccccc3)CC2)c1 | – | – | 70.8 | 23.1 | 65.1 | 6 | 0 | 20.3 | 8 | 1 | – | inhibition [2]: 12%; inhibition [3]: 14%; inhibition [7]: 7%; inhibition [8]: 22%
COc1ccc2sc(N(Cc3cccnc3)C(=O)c3ccc(C#N)cc3)nc2c1 | – | – | 76.9 | 53 | 72.3 | 7 | 9 | 50.7 | 21 | 10 | 32 | –
